The source of these data is ChEMBL document CHEMBL4376814, “Novel cyclin-dependent kinase 9 (CDK9) inhibitor with suppression of cancer stemness activity against non-small-cell lung cancer” (Eur J Med Chem, 2019).

The target of assay [1] is Tyrosine-protein kinase CSK (Homo sapiens) (UniProt P41240). Nature of the assay: Inhibition of recombinant full-length human CSK at 1 uM using poly(Glu, Tyr) 4:1 as substrate measured after 40 mins in presence of [gamma33P]ATP by scintillation counting method relative to control. Summed up:
(§1)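 Single-point inhibition at 1 µM was measured in the Eurofins KinaseProfiler panel. Values are the mean of two independent experiments.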

In assay [2] the test system is Mast/stem cell growth factor receptor Kit (Homo sapiens), P10721 [V560G]. The assay can be described thus: Inhibition of recombinant human cKit (544 to end residues) V560G mutant at 1 uM using GGMEDIYFEFMGGKKK as substrate measured after 40 mins in presence of [gamma33P]ATP by scintillation counting method relative to control. Summed up: as §1
The species named for assay [3] is Homo sapiens. Nature of the assay: Inhibition of recombinant full-length human AURKA I31F mutant at 1 uM using LRRASLG as substrate measured after 40 mins in presence of [gamma33P]ATP by scintillation counting method relative to control.
Assay [4] addresses Mitogen-activated protein kinase kinase kinase 2 (Homo sapiens) (UniProt Q9Y2U5). Nature of the assay: Inhibition of full-length recombinant human MEKK2 at 1 uM using myelin basic protein as substrate measured after 40 mins in presence of [gamma33P]ATP by scintillation counting method relative to control. A digest of the protocol: (§2)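 Percent inhibition of kinase activity at a single compound concentration, measured by the outsourced Eurofins KinaseProfiler panel. Values are the mean of two independent experiments.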

Assay [5] concerns NCI-H1299. Nature of the assay: Inhibition of colony formation in human H1299 cells after 12 days by crystal violet staining based assay. Type of assay: functional, cell-based. Summed up: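 Cells exposed to compound, then washed, trypsinized and reseeded at 300 cells per well in 6-well plates. Colonies grew 10-14 days (legend: 12 days), were fixed in methanol 30 min, stained overnight with 0.5% crystal violet and imaged.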

In assay [6] the target is Dual specificity tyrosine-phosphorylation-regulated kinase 1B (Homo sapiens) (UniProt Q9Y463). Nature of the assay: Inhibition of recombinant full-length human DYRK1B at 1 uM using RRRFRPASPLRGPPK as substrate measured after 40 mins in presence of [gamma33P]ATP by scintillation counting method relative to control.
Chain of Dual specificity tyrosine-phosphorylation-regulated kinase 1B (Homo sapiens) (Q9Y463 whole entry, looked up): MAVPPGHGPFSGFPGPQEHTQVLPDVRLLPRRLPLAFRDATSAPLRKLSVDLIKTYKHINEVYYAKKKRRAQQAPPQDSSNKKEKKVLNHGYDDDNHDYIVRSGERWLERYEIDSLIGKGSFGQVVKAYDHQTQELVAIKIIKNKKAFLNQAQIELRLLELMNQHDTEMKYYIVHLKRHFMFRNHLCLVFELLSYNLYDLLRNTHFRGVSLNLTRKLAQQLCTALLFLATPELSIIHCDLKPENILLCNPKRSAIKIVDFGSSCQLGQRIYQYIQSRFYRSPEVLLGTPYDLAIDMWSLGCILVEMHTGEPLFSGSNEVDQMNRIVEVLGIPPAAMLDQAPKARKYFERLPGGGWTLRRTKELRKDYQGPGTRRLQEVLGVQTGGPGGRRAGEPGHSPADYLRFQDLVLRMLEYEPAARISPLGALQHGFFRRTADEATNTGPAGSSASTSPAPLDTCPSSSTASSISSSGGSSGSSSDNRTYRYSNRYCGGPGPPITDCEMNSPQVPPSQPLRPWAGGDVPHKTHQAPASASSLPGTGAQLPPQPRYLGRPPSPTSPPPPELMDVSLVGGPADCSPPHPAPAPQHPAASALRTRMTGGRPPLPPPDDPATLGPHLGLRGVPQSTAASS
For assay [7], the target named is Serine/threonine-protein kinase Chk1 (Homo sapiens) (UniProt O14757). Nature of the assay: Inhibition of full length recombinant human CHK1 at 1 uM using KKKVSRSGLYRSPSMPENLNRPR as substrate measured after 40 mins in presence of [gamma33P]ATP by scintillation counting method relative to control.
Chain of Serine/threonine-protein kinase Chk1 (Homo sapiens) (O14757 whole entry): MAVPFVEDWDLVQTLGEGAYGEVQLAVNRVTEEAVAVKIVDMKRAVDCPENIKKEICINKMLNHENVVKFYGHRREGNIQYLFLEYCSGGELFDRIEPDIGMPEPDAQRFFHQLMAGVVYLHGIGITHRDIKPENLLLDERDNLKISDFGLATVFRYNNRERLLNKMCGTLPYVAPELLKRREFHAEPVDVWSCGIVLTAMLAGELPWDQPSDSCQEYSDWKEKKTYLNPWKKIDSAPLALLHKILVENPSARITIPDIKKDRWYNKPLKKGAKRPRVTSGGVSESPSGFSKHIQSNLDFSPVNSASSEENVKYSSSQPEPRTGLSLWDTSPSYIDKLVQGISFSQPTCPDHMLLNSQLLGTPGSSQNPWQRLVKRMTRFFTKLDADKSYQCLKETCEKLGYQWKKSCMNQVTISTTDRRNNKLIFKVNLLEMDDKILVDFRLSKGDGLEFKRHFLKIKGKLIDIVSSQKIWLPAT
Assay [8] concerns SiHa. The assay can be described thus: Antiproliferative activity against human SiHa cells assessed as inhibition of cell viability at 10 uM after 72 hrs by CCK-8 assay relative to control. It counts as functional. A digest of the protocol:
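Single-concentration viability screen using CCK-8. Cells were seeded at 3000/well and treated for 72 h. A450 read after 1-4 h with reagent. Percent inhibition calculated against untreated control and blank wells as (Ac−As)/(Ac−Ab)×100%.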
(In general: Tetrazolium dyes change colour on reduction, which living cells bring about.)

The subject of assay [9] is NCI-H1299. The assay can be described thus: Antitumour activity against human H1299 cells xenografted in Balb/c mouse assessed as inhibition of phosphorylation of RNA polymerase 2 CTD domain at Ser 5 residue at 20 to 80 mg/kg, po administered for 3 weeks by […] based light microscopic analysis. It counts as functional, organism-based. A digest of the protocol: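 Tumours came from the H1299 oral-dosing xenograft run for 3 weeks. Formalin-fixed, paraffin-embedded 5-µm sections were deparaffinized and rehydrated. Primary antibodies (CDK9, cyclin T1, p-Rb Ser780, RNAPII CTD Ser5, Oct4) used at 1:100 overnight at 4 °C. Biotinylated secondary for 1 h at room temperature, then ABC-peroxidase/DAB, hematoxylin counterstain and light microscopy.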

Assay [10] has as its target Misshapen-like kinase 1 (Homo sapiens) (UniProt Q8N4C8). Nature of the assay: Inhibition of recombinant human MINK (1 to 310 recombinant) at 1 uM using myelin basic protein as substrate measured after 40 mins in presence of [gamma33P]ATP by scintillation counting method relative to control.
The target of assay [11] is Cyclin-dependent kinase 2/cyclin E1 (Homo sapiens) (UniProt P24864+P24941). Nature of the assay: Inhibition of recombinant full-length human CDK2/cyclinE at 1 uM using Histone H1 as substrate measured after 40 mins in presence of [gamma33P]ATP by scintillation counting method relative to control. Type of assay: protein-complex assay.
The target of assay [12] is Testis-specific serine/threonine-protein kinase 3 (Homo sapiens) (UniProt Q96PN8). Nature of the assay: Inhibition of recombinant full-length human TSSK3 at 1 uM using AMARAASAAALARRR as substrate measured after 40 mins in presence of [gamma33P]ATP by scintillation counting method relative to control.
Chain of Testis-specific serine/threonine-protein kinase 3 (Homo sapiens) (Q96PN8 whole entry): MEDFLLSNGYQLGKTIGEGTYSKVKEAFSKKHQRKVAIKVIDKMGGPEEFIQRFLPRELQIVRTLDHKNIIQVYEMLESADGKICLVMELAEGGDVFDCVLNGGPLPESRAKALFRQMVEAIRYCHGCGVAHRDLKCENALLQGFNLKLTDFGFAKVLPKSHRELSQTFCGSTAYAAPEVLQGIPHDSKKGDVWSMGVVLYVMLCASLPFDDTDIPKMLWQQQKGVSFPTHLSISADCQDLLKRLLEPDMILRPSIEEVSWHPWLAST
Assay [13] deals with A549. The assay can be described thus: Induction of apoptosis in human A549 cells assessed as activation of caspase 3 at 0.25 to 1 uM after 24 hrs by Western blot analysis. Type of assay: functional, cell-based. Summed up:
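A549 or H1299 cells exposed to the indicated concentrations for 24 h. Protein extracts then immunoblotted for apoptosis-pathway proteins (Bcl2, Bim, cleaved caspase 3).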

Assay [14] deals with Macrophage colony-stimulating factor 1 receptor (Homo sapiens) (UniProt P07333). Nature of the assay: Inhibition of recombinant human Fms (538 to end residues) at 1 uM using KKKSPGEYVNIEFG as substrate measured after 40 mins in presence of [gamma33P]ATP by scintillation counting method relative to control.
The target of assay [15] is Homeodomain-interacting protein kinase 4 (Homo sapiens) (UniProt Q8NE63). The assay can be described thus: Inhibition of recombinant full-length human HIPK4 at 1 uM using RRRFRPASPLRGPPK as substrate measured after 40 mins in presence of [gamma33P]ATP by scintillation counting method relative to control.
Chain of Homeodomain-interacting protein kinase 4 (Homo sapiens) (Q8NE63 whole entry): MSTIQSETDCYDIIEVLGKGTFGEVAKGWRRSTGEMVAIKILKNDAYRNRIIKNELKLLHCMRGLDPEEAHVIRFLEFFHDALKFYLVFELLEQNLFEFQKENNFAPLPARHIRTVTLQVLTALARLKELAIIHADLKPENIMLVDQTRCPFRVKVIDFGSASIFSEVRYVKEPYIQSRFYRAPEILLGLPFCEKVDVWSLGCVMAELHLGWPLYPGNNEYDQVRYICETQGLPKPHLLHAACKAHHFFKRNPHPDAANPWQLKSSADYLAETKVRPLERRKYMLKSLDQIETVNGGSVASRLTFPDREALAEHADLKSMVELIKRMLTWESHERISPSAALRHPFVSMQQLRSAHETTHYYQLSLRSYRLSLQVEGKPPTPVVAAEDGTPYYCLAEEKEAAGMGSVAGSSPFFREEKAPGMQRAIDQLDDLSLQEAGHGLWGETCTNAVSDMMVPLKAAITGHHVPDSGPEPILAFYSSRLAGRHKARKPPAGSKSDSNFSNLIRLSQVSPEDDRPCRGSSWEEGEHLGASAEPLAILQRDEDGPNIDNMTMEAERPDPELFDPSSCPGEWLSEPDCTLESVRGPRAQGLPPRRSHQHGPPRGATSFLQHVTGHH
In assay [16] the target is Casein kinase 2 (Homo sapiens) (UniProt P67870+P68400+P19784+Q8NEV1). The assay can be described thus: Inhibition of human CK2 at 1 uM relative to control. Type of assay: protein assay. A digest of the protocol:
as §2

Assay [17] addresses Activin receptor type-2A (Homo sapiens) (UniProt P27037). Nature of the assay: Inhibition of recombinant human ACTR2 (162 to end residues) at 1 uM using casein as substrate measured after 120 mins in presence of [gamma33P]ATP by scintillation counting method relative to control.
Assay [18] deals with MAP kinase-activated protein kinase 3 (Homo sapiens) (UniProt Q16644). The assay can be described thus: Inhibition of recombinant human MAPKAPK3 (2 to end residues) at 1 uM using KKLNRTLSVA as substrate measured after 40 mins in presence of [gamma33P]ATP by scintillation counting method relative to control.
Chain of MAP kinase-activated protein kinase 3 (Homo sapiens) (Q16644 whole entry, looked up): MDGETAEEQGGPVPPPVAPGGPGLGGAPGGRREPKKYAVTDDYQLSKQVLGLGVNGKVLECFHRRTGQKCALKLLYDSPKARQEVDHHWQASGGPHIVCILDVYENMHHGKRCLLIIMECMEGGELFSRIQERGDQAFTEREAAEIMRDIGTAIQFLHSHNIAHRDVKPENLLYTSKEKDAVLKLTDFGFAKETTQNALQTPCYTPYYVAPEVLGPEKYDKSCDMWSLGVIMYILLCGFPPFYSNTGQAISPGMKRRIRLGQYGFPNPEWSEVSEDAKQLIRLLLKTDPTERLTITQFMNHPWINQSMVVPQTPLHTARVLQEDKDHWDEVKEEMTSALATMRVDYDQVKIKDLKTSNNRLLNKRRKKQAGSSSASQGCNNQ
The subject of assay [19] is Proto-oncogene tyrosine-protein kinase receptor Ret (Homo sapiens), P07949 [V804M]. Nature of the assay: Inhibition of human Ret V804M mutant (658 to end residues) at 1 uM using KKKVSRSGLYRSPSMPENLNRPR as substrate measured after 40 mins in presence of [gamma33P]ATP by scintillation counting method relative to control. A digest of the protocol:
as §2

Assay [20] addresses Dual specificity mitogen-activated protein kinase kinase 2 (Homo sapiens) (UniProt P36507). The assay can be described thus: Inhibition of recombinant full-length human MEK2 at 1 uM using unactive […] as substrate measured after 40 mins in presence of [gamma33P]ATP by scintillation counting method relative to control.
The target in assay [21] is Tyrosine-protein kinase Fgr (Homo sapiens) (UniProt P09769). Nature of the assay: Inhibition of recombinant human FGR (2 to end residues) at 1 uM using poly(Glu, Tyr) 4:1 as substrate measured after 40 mins in presence of [gamma33P]ATP by scintillation counting method relative to control.

Calls of active or inactive are those of the source. The rule behind the calls is not given here.

Chain of Tyrosine-protein kinase CSK (Homo sapiens) (P41240 2-450 limits assumed): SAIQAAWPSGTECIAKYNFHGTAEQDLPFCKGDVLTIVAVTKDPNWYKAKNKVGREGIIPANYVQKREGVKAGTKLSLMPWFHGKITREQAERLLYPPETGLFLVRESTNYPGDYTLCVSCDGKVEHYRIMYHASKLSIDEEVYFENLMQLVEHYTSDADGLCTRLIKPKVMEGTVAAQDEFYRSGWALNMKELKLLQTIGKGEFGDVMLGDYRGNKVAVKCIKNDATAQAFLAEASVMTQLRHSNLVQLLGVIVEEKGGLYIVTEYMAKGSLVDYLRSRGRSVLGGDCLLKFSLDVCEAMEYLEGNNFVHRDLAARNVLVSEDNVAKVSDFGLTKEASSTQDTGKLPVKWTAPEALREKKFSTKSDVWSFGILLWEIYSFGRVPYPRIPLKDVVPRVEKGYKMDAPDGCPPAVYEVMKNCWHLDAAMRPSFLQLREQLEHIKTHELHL
Chain of Dual specificity mitogen-activated protein kinase kinase 2 (Homo sapiens) (P36507 whole entry): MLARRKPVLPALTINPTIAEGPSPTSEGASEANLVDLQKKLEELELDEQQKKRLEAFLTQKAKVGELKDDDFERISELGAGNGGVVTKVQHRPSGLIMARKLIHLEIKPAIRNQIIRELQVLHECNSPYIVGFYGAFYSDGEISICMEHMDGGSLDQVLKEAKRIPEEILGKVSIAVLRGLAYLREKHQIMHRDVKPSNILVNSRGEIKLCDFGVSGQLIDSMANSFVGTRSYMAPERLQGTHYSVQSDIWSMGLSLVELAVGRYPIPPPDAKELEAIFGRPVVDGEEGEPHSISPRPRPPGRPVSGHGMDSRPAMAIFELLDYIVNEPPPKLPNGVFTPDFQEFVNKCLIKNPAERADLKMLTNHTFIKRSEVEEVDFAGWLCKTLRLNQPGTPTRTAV
Chain of Proto-oncogene tyrosine-protein kinase receptor Ret (Homo sapiens), P07949 [V804M] (P07949 whole entry V804M): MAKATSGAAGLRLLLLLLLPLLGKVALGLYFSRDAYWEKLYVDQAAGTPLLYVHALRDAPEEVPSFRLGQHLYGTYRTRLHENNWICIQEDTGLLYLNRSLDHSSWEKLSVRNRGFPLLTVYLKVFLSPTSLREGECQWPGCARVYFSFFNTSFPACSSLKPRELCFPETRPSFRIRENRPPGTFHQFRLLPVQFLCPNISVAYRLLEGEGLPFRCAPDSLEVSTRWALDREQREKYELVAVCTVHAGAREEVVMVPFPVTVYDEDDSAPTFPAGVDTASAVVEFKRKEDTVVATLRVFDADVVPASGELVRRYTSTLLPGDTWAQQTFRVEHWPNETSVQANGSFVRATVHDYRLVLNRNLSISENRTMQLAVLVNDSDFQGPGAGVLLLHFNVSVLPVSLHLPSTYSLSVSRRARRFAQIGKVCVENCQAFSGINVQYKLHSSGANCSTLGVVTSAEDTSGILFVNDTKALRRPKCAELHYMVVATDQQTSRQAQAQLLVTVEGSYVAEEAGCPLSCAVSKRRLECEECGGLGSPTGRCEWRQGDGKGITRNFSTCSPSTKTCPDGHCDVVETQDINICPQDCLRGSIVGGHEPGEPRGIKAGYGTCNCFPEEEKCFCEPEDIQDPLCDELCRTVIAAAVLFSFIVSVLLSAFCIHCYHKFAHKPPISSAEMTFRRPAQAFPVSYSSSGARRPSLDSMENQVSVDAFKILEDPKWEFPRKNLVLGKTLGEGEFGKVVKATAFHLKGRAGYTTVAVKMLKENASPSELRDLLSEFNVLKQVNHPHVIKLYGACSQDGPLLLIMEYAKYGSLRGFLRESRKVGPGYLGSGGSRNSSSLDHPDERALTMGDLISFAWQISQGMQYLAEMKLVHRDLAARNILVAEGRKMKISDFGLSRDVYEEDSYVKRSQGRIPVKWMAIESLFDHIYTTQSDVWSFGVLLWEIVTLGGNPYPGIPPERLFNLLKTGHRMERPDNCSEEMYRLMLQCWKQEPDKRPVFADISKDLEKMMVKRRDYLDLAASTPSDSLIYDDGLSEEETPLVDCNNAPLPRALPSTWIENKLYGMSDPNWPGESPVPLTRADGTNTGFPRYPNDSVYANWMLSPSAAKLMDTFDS
Chain of Activin receptor type-2A (Homo sapiens) (P27037 whole entry): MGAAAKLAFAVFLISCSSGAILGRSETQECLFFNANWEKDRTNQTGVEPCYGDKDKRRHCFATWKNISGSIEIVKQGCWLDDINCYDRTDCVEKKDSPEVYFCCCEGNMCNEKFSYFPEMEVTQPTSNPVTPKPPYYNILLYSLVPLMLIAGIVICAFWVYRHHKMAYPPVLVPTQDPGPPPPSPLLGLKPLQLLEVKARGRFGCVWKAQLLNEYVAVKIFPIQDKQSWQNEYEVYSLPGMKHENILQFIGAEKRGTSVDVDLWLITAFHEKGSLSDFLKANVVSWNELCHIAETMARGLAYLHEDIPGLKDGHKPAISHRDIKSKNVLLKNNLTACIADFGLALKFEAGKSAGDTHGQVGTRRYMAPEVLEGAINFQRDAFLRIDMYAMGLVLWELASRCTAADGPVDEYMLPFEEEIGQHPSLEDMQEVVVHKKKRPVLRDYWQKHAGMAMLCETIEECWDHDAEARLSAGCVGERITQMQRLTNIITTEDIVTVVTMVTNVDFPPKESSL

One may read the inhibition as the change of the read-out against control, counted positive when it falls. As for `CN(C)C(=O)c1cc2cnc(Nc3ccc(NC(=O)CCCCCCCN=C=S)cc3)nc2n1C1CCCC1`, the inhibition was 1% in assay [1]; 54% in assay [2]; 95% in assay [3]; 27% in [4]; “Dose-dependent effect” in [5]; 0% in [6]. Further, the inhibition in assay [7] is -9%; in assay [10] it was 39%; in assay [11], 75%; in [12], 4%; in assay [14], 68%; in [15], 19%. Also, the inhibition is 4% in assay [16]; 0% in assay [17]; 0% in assay [18]; 58% in assay [19]; 8% in assay [20]; 66% in [21]. Also, in assay [8], the inhibition at 10 µM was found to be 97%. Further, the outcome in assay [9] and in assay [13] was Active.
